One may read the Ki as the dissociation constant of the complex between target and ligand, obtained from inhibition or displacement. For orientation: Km means the concentration of substrate that gives half-maximal velocity.

Assay type in all cases: tissue-based
Data set [1] addresses T1, Ectonucleoside triphosphate diphosphohydrolase 1 (Bos taurus, UniProt O18956).
T1 sequence (O18956 whole entry): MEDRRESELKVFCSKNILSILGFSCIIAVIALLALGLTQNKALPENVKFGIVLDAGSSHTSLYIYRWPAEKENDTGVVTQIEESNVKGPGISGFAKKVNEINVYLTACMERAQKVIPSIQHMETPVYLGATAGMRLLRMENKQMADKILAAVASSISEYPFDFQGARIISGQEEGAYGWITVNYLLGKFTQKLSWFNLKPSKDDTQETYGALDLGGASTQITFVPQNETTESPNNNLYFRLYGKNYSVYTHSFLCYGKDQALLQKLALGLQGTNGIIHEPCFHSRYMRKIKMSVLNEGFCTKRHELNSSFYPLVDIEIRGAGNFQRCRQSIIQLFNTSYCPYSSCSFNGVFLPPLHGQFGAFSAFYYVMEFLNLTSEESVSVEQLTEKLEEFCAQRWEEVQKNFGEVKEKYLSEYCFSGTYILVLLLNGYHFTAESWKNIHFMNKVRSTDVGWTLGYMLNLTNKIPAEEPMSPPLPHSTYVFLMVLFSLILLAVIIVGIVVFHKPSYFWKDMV
The experiment in a line: (§1) Tested for inhibition of Nucleoside Triphosphate Diphosphohydrolase (NTPDase) from bovine spleen. The essentials: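 Bovine spleen particulate fraction. Medium: 8 mM CaCl2, 5 mM tetramisole, 50 mM Tris, 50 mM imidazole, pH 7.6, 37 °C. Started with 1.9 μg enzyme, stopped after 7 min; Pi release read by malachite green. Triplicate.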

Compound in data set [2]: CCCCNc1nc(N)c2ncn([C@@H]3O[C@H](COP(=O)(O)OP(=O)(O)OP(=O)(O)O)[C@@H](O)[C@H]3O)c2n1
The data set is described as §1. Put shortly:
(§2)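 Bovine spleen particulate fraction. […] Medium: 8 mM CaCl2, 5 mM tetramisole, 50 mM Tris, 50 mM imidazole, pH 7.6, 37 °C. Started with 1.9 μg enzyme, stopped after 7 min; Pi release read by malachite green. Triplicate.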

Compound in data set [3]: CCCCNc1nc2c(N)ncnc2n1[C@@H]1O[C@H](COP(=O)(O)OP(=O)(O)OP(=O)(O)O)[C@@H](O)[C@H]1O
The data set is described as §1. The essentials: as §2

Compound in data set [4]: CCCCOc1nc(N)c2ncn([C@@H]3O[C@H](COP(=O)(O)OP(=O)(O)OP(=O)(O)O)[C@@H](O)[C@H]3O)c2n1
Described as §1. Put shortly:
as §2

Compound in data set [5]: CCCCOc1nc2c(N)ncnc2n1[C@@H]1O[C@H](COP(=O)(O)OP(=O)(O)OP(=O)(O)O)[C@@H](O)[C@H]1O
The data set is described as §1. The essentials: as §2

Compound in data set [6]: CCCCSc1nc(N)c2ncn(C3O[C@H](COP(=O)(O)OP(=O)(O)O)[C@@H](O)[C@H]3O)c2n1
Described as §1. Put shortly: as §2

Compound in data set [7]: CCCCSc1nc(N)c2ncn([C@@H]3O[C@H](COP(=O)(O)OP(=O)(O)OP(=O)(O)O)[C@@H](O)[C@H]3O)c2n1
Described as §1. The essentials: as §2

Compound in data set [8]: CCSc1nc2c(N)ncnc2n1[C@@H]1O[C@H](COP(=O)(O)OP(=O)(O)OP(=O)(O)O)[C@@H](O)[C@H]1O
Described as §1. The essentials:
as §2

Compound in data set [9]: Nc1ncnc2c1nc(Br)n2C1O[C@H](COP(=O)(O)OP(=O)(O)OP(=O)(O)O)[C@@H](O)[C@H]1O
The data set is described as §1. The essentials:
as §2

Compound in data set [10]: Nc1ncnc2c1ncn2[C@@H]1O[C@H](COP(=O)(O)OP(=O)(O)O)[C@@H](O)[C@H]1O
The description is as §1. Put shortly:
as §2

Compound in data set [11]: Nc1ncnc2c1ncn2[C@@H]1O[C@H](COP(=O)(O)OP(=O)(O)OP(=O)(O)O)[C@@H](O)[C@H]1O
Described as §1. Put shortly: as §2

`Nc1ncnc2c1nc(SC1CCCCCC1)n2C1O[C@H](COP(=O)(O)OP(=O)(O)OP(=O)(O)O)[C@@H](O)[C@H]1O` (stereo partly specified) returned a Ki in data set [1] of 31 µM.

B1: Ectonucleoside triphosphate diphosphohydrolase 1 (Bos taurus), O18956 (protein)
chain: MEDRRESELKVFCSKNILSILGFSCIIAVIALLALGLTQNKALPENVKFGIVLDAGSSHTSLYIYRWPAEKENDTGVVTQIEESNVKGPGISGFAKKVNEINVYLTACMERAQKVIPSIQHMETPVYLGATAGMRLLRMENKQMADKILAAVASSISEYPFDFQGARIISGQEEGAYGWITVNYLLGKFTQKLSWFNLKPSKDDTQETYGALDLGGASTQITFVPQNETTESPNNNLYFRLYGKNYSVYTHSFLCYGKDQALLQKLALGLQGTNGIIHEPCFHSRYMRKIKMSVLNEGFCTKRHELNSSFYPLVDIEIRGAGNFQRCRQSIIQLFNTSYCPYSSCSFNGVFLPPLHGQFGAFSAFYYVMEFLNLTSEESVSVEQLTEKLEEFCAQRWEEVQKNFGEVKEKYLSEYCFSGTYILVLLLNGYHFTAESWKNIHFMNKVRSTDVGWTLGYMLNLTNKIPAEEPMSPPLPHSTYVFLMVLFSLILLAVIIVGIVVFHKPSYFWKDMV
In the case of B1, the Km in data set [2] was 32 µM; in data set [3] it was 20 µM; in data set [4], 28 µM; in [5], 26 µM; in [6], 63 µM; in data set [7], 36 µM. Further, the Km in [8] was 12 µM; in [9], 22 µM; in data set [10], 33 µM; in [11] it was 18 µM.

These data come from ChEMBL document CHEMBL1133102, “Novel inhibitors of nucleoside triphosphate diphosphohydrolases: chemical synthesis and biochemical and pharmacological characterizations” (J Med Chem, 2000).
